From ChEMBL document CHEMBL4765233, “From Lead to Drug Candidate: Optimization of 3-(Phenylethynyl)-1H-pyrazolo[3,4-d]pyrimidin-4-amine Derivatives as Agents for the Treatment of Triple Negative Breast Cancer” (J Med Chem, 2016)
pIC50: −log10 of the molar value. Active and inactive are the calls of the source. The calls are words filed in the database; no cut-off is given here.

Tests used:
[1] = tested on: NCI-H1437; assay: Antiproliferative activity against human NCI-H1437 cells assessed as reduction in cell viability incubated for 72 hrs by MTT assay; format: functional, cell-based; conditions: NCI-H1437, 72 h
How it was run: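 MTT viability assay. ATCC cell lines were grown in designated medium with 10% FBS at 37 °C, 5% CO2. Cells seeded at 1500−30000 per well and incubated 24 h, then exposed to compound (0−10 μg/mL) for 72 h. MTT added for 2−4 h. Formazan dissolved in DMSO (adherent) or acidified SDS overnight (suspension), absorbance read at 570 nm. Triplicates; IC50 calculated.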

[2] = Acute toxicity in male Sprague-Dawley rat assessed as increase in body weight rate at 200 mg/kg, po administered as single dose observed until day 9 and monitored every 3 days; format: organism-based; conditions: in vivo, 216 h, time 9 day
How it was run: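 Sprague-Dawley rats (n = 3) received a single oral dose of 200 mg/kg in sterile water with 25% (v/v) PEG400 plus 5% DMSO. Behaviour and side effects were monitored daily, and average body weight was measured every 3 days.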

[3] = tested on: MDA-MB-435; assay: Antitumor activity against human MDA-MB-435 cells xenografted in SCID mouse assessed as tumor growth inhibition at 40 mg/kg, po QD for 21 days and measured every 3 days; format: functional; conditions: MDA-MB-435, po, 504 h, time 21 day
How it was run: (§1)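 SCID mice (5−6 weeks) injected subcutaneously with 100 μL of cells at 5 × 10^7/mL. At 150−200 mm3 mice randomized, 6 per group. Oral compounds given in water with 25% PEG400 plus 5% DMSO; paclitaxel given 10 mg/kg/week iv. Tumor volume a×b²/2 and body weight measured every 3 days. Inhibition rate (c−d)/c×100% against vehicle control.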

[4] = organism: Danio rerio; assay: Antiangiogenesis activity in EGFP-labelled zebrafish embryo assessed as reduction in formation of intersegmental vessels at 1.25 to 5 uM incubated for overnight by fluorescence microscopic analysis; format: functional, organism-based; conditions: dose 1.25-5 µM
How it was run: (§2)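 Transgenic FLK:EGFP zebrafish kept at 28 °C, pH 7.2−7.4, 14 h light/10 h dark. Embryos at 30 hpf incubated overnight with compound at 1.25, 2.5 or 5 μM beside a blank control. Fish anaesthetized, then vessels imaged by fluorescence microscopy.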

[5] = biological target: BDNF/NT-3 growth factors receptor (Homo sapiens, UniProt Q16620); assay: Inhibition of human recombinant TRKB (455 to end residues) using poly(Glu,Tyr)4:1 as substrate incubated for 40 mins in presence of [gamma33P-ATP] by radiometric scintillation counting analysis
Chain of BDNF/NT-3 growth factors receptor (Q16620 whole entry): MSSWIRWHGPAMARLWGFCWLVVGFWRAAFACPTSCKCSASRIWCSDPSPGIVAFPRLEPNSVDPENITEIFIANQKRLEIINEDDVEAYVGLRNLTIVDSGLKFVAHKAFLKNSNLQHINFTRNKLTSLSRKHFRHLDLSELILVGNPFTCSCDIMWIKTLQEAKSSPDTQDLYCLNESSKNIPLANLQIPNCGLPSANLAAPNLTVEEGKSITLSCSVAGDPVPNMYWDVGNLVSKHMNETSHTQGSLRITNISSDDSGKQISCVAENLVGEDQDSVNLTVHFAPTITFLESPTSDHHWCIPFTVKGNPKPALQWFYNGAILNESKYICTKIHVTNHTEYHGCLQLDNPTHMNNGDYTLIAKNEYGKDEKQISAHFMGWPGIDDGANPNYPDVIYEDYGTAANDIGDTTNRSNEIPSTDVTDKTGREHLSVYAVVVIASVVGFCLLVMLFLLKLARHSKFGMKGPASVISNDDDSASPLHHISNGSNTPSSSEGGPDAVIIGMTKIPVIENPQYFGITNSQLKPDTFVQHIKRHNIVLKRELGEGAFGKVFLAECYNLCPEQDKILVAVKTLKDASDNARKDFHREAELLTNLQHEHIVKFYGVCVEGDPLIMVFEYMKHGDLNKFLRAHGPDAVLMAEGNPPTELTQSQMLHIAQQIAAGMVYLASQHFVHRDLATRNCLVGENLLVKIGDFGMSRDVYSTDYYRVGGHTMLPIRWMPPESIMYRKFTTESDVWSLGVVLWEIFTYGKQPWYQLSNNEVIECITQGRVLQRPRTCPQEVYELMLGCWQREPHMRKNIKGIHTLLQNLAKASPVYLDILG

[6] = tested on: MDA-MB-435; assay: Antitumor activity against human MDA-MB-435 cells xenografted in SCID mouse assessed as tumor growth inhibition administered orally once daily for 21 days and measured every 3 days; format: functional; conditions: dose 10-40 mg/kg/day, time 21.0 day; how it was run: as §1
[7] = tested on: HepG2; assay: Antiproliferative activity against human HepG2 cells assessed as reduction in cell viability incubated for 72 hrs by MTT assay; format: ADME, cell-based; conditions: HepG2, 72 h
[8] = organism: Danio rerio; assay: Antiangiogenesis activity in EGFP-labelled zebrafish embryo assessed as reduction in formation of dorsal aorta at 1.25 to 5 uM incubated for overnight by fluorescence microscopic analysis; format: functional, organism-based; conditions: dose 1.25-5 µM; how it was run: as §2

Cc1ccc(NC(=O)c2ccc(C)c(C(F)(F)F)c2)cc1C#Cc1nn([C@H]2CC[C@H](O)CC2)c2ncnc(N)c12
pIC50 [1]: 5.63
Activity [2]: Toxic
inhibition in vivo at 40 mg/kg/day [3]: 100%
Activity [4]: Active
pIC50 [5]: 6.05
Activity [6]: Dose-dependent effect
pIC50 [7]: < 5.00
Activity [8]: inactive
